High-throughput results deposited in PubChem BioAssay by The Scripps Research Institute Molecular Screening Center.
HTRA1 inh – inhibitors of human serine peptidase HTRA1 | Q92743 | recombinant HTRA1, FP-rhodamine activity-based probe, fluorescence polarization | inhibition, % at 5.96 µM | 0.5% of 340,000 active | AID 504803; in the data active = inhibition above about 36%
mABHD4 FP – inhibits mouse alpha/beta hydrolase domain 4; purified mABHD4, FP-Rh probe fluorescence polarization; inhibition, % at 8.92 µM; 0.54% of 370,000 active;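 active = inhibition exceeding the mean over every tested compound plus 3 SD, cut at about 30% in these data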
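system = mouse ABHD4 enzyme, wild type | medium = HEPES pH 7.0, NaCl, Pluronic buffer | also added = FP-Rh probe | incubation = Enzyme–compound pre-incubation 45 min, then probe 60 min, both 25 °C | technique = fluorescence polarization, excitation 525 nm, emission 598 nm, BODIPY TMR filters | controls = S159A mutant high control, sample median low control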
SIAE inh – inhibitors of human sialic acid acetylesterase SIAE; AID 1053197; 0.69% of 370,000 active; Q9HAT2; inhibition, % at 9.66 µM; SIAE FP-Rh probe binding, fluorescence polarization;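 active = inhibition above a cutoff: mean of compounds within the control limits plus 3 SD of those, cut at about 17% in these data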
Target sequence (Q9HAT2 whole entry, looked up): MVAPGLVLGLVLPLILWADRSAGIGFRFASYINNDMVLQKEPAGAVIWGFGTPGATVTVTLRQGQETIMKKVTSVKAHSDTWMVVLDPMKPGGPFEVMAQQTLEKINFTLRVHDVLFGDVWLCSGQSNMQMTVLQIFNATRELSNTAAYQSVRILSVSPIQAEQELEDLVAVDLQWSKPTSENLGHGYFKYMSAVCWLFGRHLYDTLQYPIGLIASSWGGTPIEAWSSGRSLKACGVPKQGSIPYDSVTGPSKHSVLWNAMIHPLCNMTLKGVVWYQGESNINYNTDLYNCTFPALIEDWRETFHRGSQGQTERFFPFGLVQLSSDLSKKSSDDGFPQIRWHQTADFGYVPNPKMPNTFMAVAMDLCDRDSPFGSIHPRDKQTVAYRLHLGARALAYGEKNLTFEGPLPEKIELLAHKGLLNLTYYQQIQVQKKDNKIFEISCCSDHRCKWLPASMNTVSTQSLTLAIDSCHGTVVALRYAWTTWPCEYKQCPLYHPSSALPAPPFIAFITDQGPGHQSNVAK
TCR CD3 inh – human TCR-CD3 binding inhibition | AID 651800 | TAMRA-labeled TCR probe fluorescence, biochemical | inhibition, % at 9.4 µM | 0.37% of 360,000 active; in the data active = inhibition above about 19%;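 note: recombinant mutant TCR 2C K166C tagged with TAMRA read by polarization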
PRMT1 FP inh – inhibitors of human PRMT1. recombinant PRMT1, activity-based probe fluorescence polarization. inhibition, % at 2.79 µM. 1.3% of 370,000 active. AID 652257;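 active = inhibition above about 21% made by adding two undisclosed values, limit read from the data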
HTRA1 conf – confirmation of human HTRA1 inhibitors. 66% of 1,600 active. inhibition, % at 5.96 µM. shares compounds with HTRA1 inh. recombinant HTRA1, FP-rhodamine activity-based probe, fluorescence polarization;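 active = mean inhibition over three repeats above a set limit taken from the earlier primary screen, cut at about 37% in these data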;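 note: inhibitors block probe binding so polarization drops and inhibition rises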
Of the large screens only hits and unclear results are named; the others gave an inactive call (follow-up assays come after a bar, where shown). The list is not random: actives were taken first. Their share in the collection is about 2.6%.

O=C(NC(C(=O)N/N=C/c1c2ccccc2cc2ccccc12)c1n[nH]c(=O)c2ccccc12)c1ccccc1 (stereo not given)	HTRA1 inh 40 | HTRA1 conf inactive
Cc1ccc2c(c1)c(=O)c1c3n2CCN(C(=O)CCl)C3CC1 (stereo not given)	HTRA1 inh 48 | HTRA1 conf inactive
CCCCNC(=O)NS(=O)(=O)c1ccc(NC(=O)CSc2ncnc3scc(-c4ccc(C)cc4)c23)cc1	none (no result: HTRA1 inh, TCR CD3 inh)
COc1cc(CNc2ccc(N3CCCC3)cc2)cc(Cl)c1OC	HTRA1 inh 41 | HTRA1 conf inactive
O=C(NNc1nc2cc3c(cc2s1)OCO3)c1ccccc1	none
Cc1[nH]nc2c1C(c1ccccc1)N(Cc1ccccc1)C2=O (stereo not given)	none (no result: HTRA1 inh)
O=C1c2ccc([N+](=O)[O-])cc2S(=O)(=O)N1Cc1ccccc1	none
C(=Nc1cccc2c(N=Cc3ccco3)cccc12)c1ccco1	HTRA1 inh 39 (no result: mABHD4 FP, SIAE inh, TCR CD3 inh, PRMT1 FP inh) | HTRA1 conf inactive
CCc1cc(C(=O)Nc2nc(-c3ccccn3)cs2)sc1C	HTRA1 inh 37 | HTRA1 conf inactive
O=c1c(O)c(-c2ccc(O)c(O)c2)oc2cc(O)ccc12	HTRA1 inh 39 | HTRA1 conf inactive
Cc1ccc(/C=C/C(=O)c2ccccc(=O)c2O)cc1C	HTRA1 inh 37 | HTRA1 conf 44
Cc1cccc[n+]1C1C(c2ccccc2)C(C#N)=C(C(=C=[N-])C#N)NC1(O)C1CC1 (stereo not given)	HTRA1 inh 67 (no result: mABHD4 FP, SIAE inh, TCR CD3 inh, PRMT1 FP inh) | HTRA1 conf 49
CCOc1ccc(CNc2ccc(N3CCCC3)cc2)cc1	HTRA1 inh 58 (no result: mABHD4 FP, SIAE inh, TCR CD3 inh, PRMT1 FP inh) | HTRA1 conf inactive
CN(CC(=O)Nc1ccccc1Br)C(=O)c1cc([N+](=O)[O-])ccc1N1CCOCC1	HTRA1 inh 92 | HTRA1 conf inactive
CCCn1c(Nc2nc3ccccc3n2C)nc2ccccc21	HTRA1 inh 39 | HTRA1 conf 47
O=[N+]([O-])c1ccc(N/N=C/c2cccc(O)c2O)c(S(=O)(=O)N2CCOCC2)c1	HTRA1 inh 59 | HTRA1 conf 54
COC(=O)[C@]12C[C@H](CC(=O)NCC34CC5CC(CC(C5)C3)C4)C(=O)N(Cc3ccco3)C1=C[C@H](C(C)(C)C)O[C@@H]2C	none (no result: HTRA1 inh, TCR CD3 inh)
O=C(NCCc1c[nH]c2ccccc12)OCc1cn(Cc2ccc(C(F)(F)F)cc2)nn1	none (no result: HTRA1 inh, TCR CD3 inh)
CCOc1ccc(CCNC(=O)c2cc3sccc3n2CC)cc1OC	none (no result: HTRA1 inh, TCR CD3 inh)
Cc1cc2cc(CNC(=S)NC3CCCCC3)ccc2n1C	HTRA1 inh 40 | HTRA1 conf inactive
Cc1ccc(Nc2nc(-c3sc(N)nc3C)cs2)cc1	HTRA1 inh 50 | HTRA1 conf inactive
CC(C)(C)n1cnc2cc(NCc3ccccc3O)ccc21	HTRA1 inh 46 | HTRA1 conf inactive
NC[C@@H]1O[C@H](C23CC4CC(CC(C4)C2)C3)Cc2c1ccc(O)c2O	HTRA1 inh 60 | HTRA1 conf 73
CC(C)[C@H](NC(=O)c1cccc(S(=O)(=O)N2CCOCC2)c1)C(=O)OCC(=O)Nc1cccc(Br)c1	HTRA1 inh 37 | HTRA1 conf 37
CC(C)(C)CSc1nnc(-c2cccnc2)n1Cc1ccccc1	none (no result: HTRA1 inh, TCR CD3 inh)
Cc1ccc(N2C(N)=C(C#N)C(c3cccs3)C3=C2CC(C)(C)CC3=O)cc1 (stereo not given)	none
COc1cc(/C=N/Nc2ccc(Cl)cc2)ccc1OC(=O)c1cccs1	HTRA1 inh 47 | HTRA1 conf 68
Cc1cc(Cl)ccc1OCCCC(=O)NNC(=O)c1ccccc1O	HTRA1 inh 39 | HTRA1 conf 52
COC(=O)[C@@]12CCCCC3=C1N(CCC3)C(=O)[C@H]2CC(=O)N1CCCCC1	none (no result: HTRA1 inh, TCR CD3 inh)
O=C(Nc1ccc(F)cc1)c1nc[nH]c1C(=O)Nc1ccccc1[N+](=O)[O-]	none
CN(Cc1ccccc1)C(=O)CN1C(=O)NC2(CCCC2)C1=O	none
COC(=O)c1cc(-c2cc3ccccc3s2)c(=O)n2c1CCC2	none (no result: HTRA1 inh, TCR CD3 inh)
CCOc1cc(CNc2ccc(N3CCCC3)cc2)cc(Cl)c1OC	HTRA1 inh 55 | HTRA1 conf inactive
COc1ccc(OC)c(S(=O)(=O)N2CCN(CC(O)CN3CCOCC3)CC2)c1 (stereo not given)	none
C/C(=N\Nc1ccc(Cl)c(C(=O)O)c1)c1cccs1	none
O=[N+]([O-])c1ccc(N2CCN(Cc3ccccc3)CC2)s1	none
CCCCn1c(/C=N/Nc2nc3ccccc3[nH]2)nc2ccccc21	HTRA1 inh 41 | HTRA1 conf 59
CCCCNc1c(-c2ccc(OC)c(SC3CCCCC3)c2)nc2cnccn12	none (no result: mABHD4 FP, SIAE inh, TCR CD3 inh, PRMT1 FP inh)
CN(C)c1ccc(C=Nc2ccccc2)cc1	none
CCS(=O)(=O)c1ncc(Cl)c(C(=O)Nc2ccc(C)cc2)n1	none
O=C(CSC1CC(=O)N(c2ccc(C(=O)O)cc2)C1=O)Nc1ccc2ccccc2c1 (stereo not given)	none
COC(=O)C1CN(CC(C)C)CCS(=O)(=O)N1Cc1ccc(C(F)(F)F)cc1 (stereo not given)	none (no result: HTRA1 inh, TCR CD3 inh)
O=[N+]([O-])c1ccc(/C=N/Nc2ccc3ccccc3c2)o1	HTRA1 inh 37 | HTRA1 conf inactive
CCN(CC)C(=O)CC[C@@H]1CC[C@]2(CCCN(Cc3ccncc3)C2)O1	none (no result: HTRA1 inh, TCR CD3 inh)
O=C(Cc1cccs1)NC1CCCCN(Cc2cccc(Cl)c2)C1=O (stereo not given)	none (no result: HTRA1 inh, TCR CD3 inh)
CC(=O)CC[C@@H]1CC[C@]2(CCCN(S(=O)(=O)C3CCCCC3)C2)O1	none (no result: HTRA1 inh, TCR CD3 inh)
O=S1(=O)c2c(NCc3ccco3)cccc2Oc2ccccc2CN1Cc1cn(Cc2ccc(Cl)cc2)nn1	none (no result: HTRA1 inh, TCR CD3 inh)
CCn1c(C)nc2cc(C(=O)N/N=C(\C)c3ccc(OC)cc3O)ccc21	HTRA1 inh 40 | HTRA1 conf inactive
O=S1(=O)c2ccc(N3CC[C@@H](O)C3)cc2O[C@@H]2CCN1C2	none (no result: HTRA1 inh, TCR CD3 inh)
COc1ccc(S(=O)(=O)N2CCN(C(=O)CSc3nc4ccccc4nc3N3CCCCC3)CC2)cc1	none (no result: HTRA1 inh, TCR CD3 inh)
COc1ccc(OC)c(Nc2nc(NCCO)c3ccccc3n2)c1	none
CC(=O)c1ccc(NC(=S)NCCc2ccc(S(N)(=O)=O)cc2)cc1	none
Cc1nc(N)sc1-c1csc(Nc2ccc(Cl)cn2)n1	HTRA1 inh 42 | HTRA1 conf 37
Cc1ccc(NC(=O)N2CCC(c3nc4ccc(Cl)cc4[nH]3)CC2)cc1F	none (no result: HTRA1 inh, TCR CD3 inh)
